The subject of one series is Pseudomonas aeruginosa. The series can be described thus: Potentiation of rifampicin-induced antibacterial activity against multidrug/extremely drug-resistant/colistin-resistant Pseudomonas aeruginosa isolate 91433 assessed as fold reduction in rifampicin MIC at 4 ug/ml after 18 hrs by checkerboard assay relative to control. It is filed as functional. An outline of the steps:
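Checkerboard in Mueller-Hinton broth, 10 × 7 matrix, with the adjuvant held at 4 µg/mL. Inoculum from a 0.5 McFarland suspension diluted 1:50; 18 h at 37 °C. Antibiotic MIC (lowest concentration with no growth) with adjuvant is compared with the antibiotic MIC alone, giving a fold reduction.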

A short description of series [1]: Toxicity in Galleria mellonella assessed as survival rate at 200 mg/kg for 4 days relative to control. It is filed as organism-based. The conditions noted are these: in vivo. An outline of the steps: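 Galleria mellonella larvae, about 250 mg each, were used within 7 days of delivery. Compound alone was injected at 100 and 200 mg/kg with no bacterial challenge, ten larvae per group. Larvae were kept at 37 °C and survival was scored over 96 h.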

With `Cl.Cl.Cl.Cl.Cl.Cl.Cl.NCCCC[C@H](N)C(=O)N(CCCCCCCCCCCCO[C@@H]1[C@@H](O[C@H]2O[C@H](CO)[C@@H](O)[C@H](N)[C@H]2O)[C@H](N)C[C@H](N)[C@H]1O[C@H]1O[C@H](CN)[C@@H](O)C[C@H]1N)Cc1c2ccccc2c(Cl)c2ccccc12`, in the series on Pseudomonas aeruginosa, the “fold change (FC)” value came out at 8. Also, in series [1], the survival at 96 h worked out at 100%.
